Data reported in article PMC12777986 (RSC Medicinal Chemistry, 2025).
“Also recorded” adds a separate entry of the source.

Assays:
[1] = Plasma protein binding, rapid equilibrium dialysis; format: in vitro ADME, mouse (strain CD1); conditions: CD1, mouse, pH 7.4
Outline: (§1)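 Equilibrium dialysis (RED): compound was spiked at 2 μM into human or CD1 mouse plasma against PBS pH 7.4. Warfarin served as positive control. Plates were shaken gently at 37 °C for 6 h, and both chambers were quantified by LC–MS to give the unbound fraction.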

[2] = Single-dose safety observation and gross necropsy in rats; format: in vivo, male Sprague–Dawley rats
Outline: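 Male Sprague–Dawley rats (n = 3/group) were housed in metabolic cages and fasted overnight, with food returned 4 h post-dose. They received one oral gavage of 100 or 200 mg kg−1 (10 mL kg−1) in 40% DMSO/60% 0.5% methyl cellulose. Animals were monitored for 14 days, with body weight recorded before dosing and on days 7 and 14. Gross necropsy was done after CO2 euthanasia.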

CYP2D6 = CYP2D6 (Homo sapiens, UniProt P10635); test: Human liver microsome CYP inhibition assay, CYP2D6; format: biochemical; conditions: human liver microsomes
Chain of CYP2D6 (P10635 whole entry, canonical isoform): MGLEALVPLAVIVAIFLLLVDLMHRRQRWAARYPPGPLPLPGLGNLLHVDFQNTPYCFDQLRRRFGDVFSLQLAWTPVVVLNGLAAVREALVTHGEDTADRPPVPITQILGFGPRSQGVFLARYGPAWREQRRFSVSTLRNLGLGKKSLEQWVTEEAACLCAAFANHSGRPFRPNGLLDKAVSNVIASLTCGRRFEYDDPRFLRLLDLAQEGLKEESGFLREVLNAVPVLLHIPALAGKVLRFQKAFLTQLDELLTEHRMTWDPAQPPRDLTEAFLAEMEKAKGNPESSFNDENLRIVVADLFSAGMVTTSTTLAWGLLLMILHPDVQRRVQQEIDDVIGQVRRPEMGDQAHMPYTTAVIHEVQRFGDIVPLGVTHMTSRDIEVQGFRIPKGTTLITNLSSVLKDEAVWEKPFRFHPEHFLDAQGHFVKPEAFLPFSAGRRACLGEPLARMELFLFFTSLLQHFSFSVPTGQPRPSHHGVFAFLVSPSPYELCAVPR
Outline: (§2)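 Human liver microsomes were mixed with an isoform-specific CYP substrate and either compound or a positive-control inhibitor, then pre-incubated at 37 °C for 30 min. Reactions were started by adding an NADPH-regenerating system.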

C. elegans strain N2 = test: C. elegans lifespan assay; format: in vivo; conditions: for maximal lifespan: untreated 27 d
[3] = Stability in mouse liver microsomes; format: in vitro ADME, mouse (strain CD1); conditions: 2 μM, after 2 h
Outline: (§3)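 Compound (2 μM) was incubated at 37 °C with human or CD1 mouse liver microsome suspension. The reaction was initiated by adding NADPH as CYP cofactor.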

[4] = Single-dose safety observation and gross necropsy in mice; format: in vivo, male CD1 mice
Outline: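 Male CD1 mice (n = 3/group) were housed individually in metabolic cages and fasted 4 h, with food returned 2 h post-dose. They received one oral gavage of 25, 50 or 100 mg kg−1 (2.5–10 mg mL−1; 10 mL kg−1) in 40% DMSO/60% 0.5% methyl cellulose. Animals were monitored 14 days and weighed pre-dose and on days 7 and 14. CO2 euthanasia was followed by gross necropsy.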

CYP2C9 = CYP2C9 (Homo sapiens, UniProt P11712); test: Human liver microsome CYP inhibition assay, CYP2C9; format: biochemical; conditions: human liver microsomes
Chain of CYP2C9 (P11712 whole entry): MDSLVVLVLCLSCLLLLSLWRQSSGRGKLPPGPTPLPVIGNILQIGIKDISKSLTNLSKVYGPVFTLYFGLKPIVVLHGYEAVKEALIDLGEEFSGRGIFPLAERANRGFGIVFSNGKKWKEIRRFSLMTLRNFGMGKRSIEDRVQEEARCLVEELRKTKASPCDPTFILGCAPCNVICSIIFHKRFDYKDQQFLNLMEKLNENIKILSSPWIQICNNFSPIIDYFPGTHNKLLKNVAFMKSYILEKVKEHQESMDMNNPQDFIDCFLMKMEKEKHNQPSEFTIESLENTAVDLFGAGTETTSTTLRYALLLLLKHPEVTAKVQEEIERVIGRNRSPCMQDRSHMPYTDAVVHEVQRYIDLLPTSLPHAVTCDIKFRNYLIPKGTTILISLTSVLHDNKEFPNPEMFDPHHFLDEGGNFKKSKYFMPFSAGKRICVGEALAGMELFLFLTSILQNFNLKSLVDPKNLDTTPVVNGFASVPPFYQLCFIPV
Outline: as §2

CYP1A2 = target: T1, CYP1A2 (Homo sapiens, UniProt P05177); test: Human liver microsome CYP inhibition assay, CYP1A2; format: biochemical; conditions: human liver microsomes
T1 sequence (P05177 1-516): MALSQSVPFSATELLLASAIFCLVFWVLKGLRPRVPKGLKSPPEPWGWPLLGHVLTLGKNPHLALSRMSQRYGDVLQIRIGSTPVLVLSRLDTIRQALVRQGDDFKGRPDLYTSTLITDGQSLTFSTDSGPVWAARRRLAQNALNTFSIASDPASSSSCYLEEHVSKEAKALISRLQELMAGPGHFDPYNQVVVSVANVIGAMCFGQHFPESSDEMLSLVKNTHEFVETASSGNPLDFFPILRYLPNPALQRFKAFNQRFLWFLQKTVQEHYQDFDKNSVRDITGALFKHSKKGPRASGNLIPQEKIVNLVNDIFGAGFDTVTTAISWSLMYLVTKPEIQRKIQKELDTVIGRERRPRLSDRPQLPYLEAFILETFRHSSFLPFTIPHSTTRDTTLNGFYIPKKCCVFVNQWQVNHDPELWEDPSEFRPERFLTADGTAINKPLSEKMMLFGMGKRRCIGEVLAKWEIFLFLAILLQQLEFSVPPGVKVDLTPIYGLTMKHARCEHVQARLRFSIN
Outline: as §2

[5] = Single-dose pharmacokinetics in rats; format: in vivo, male Sprague–Dawley rats; conditions: rats vs mice, oral single dose
Outline: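 Male Sprague–Dawley rats with jugular vein cannulas (n = 3/group) were fasted overnight, with food returned 4 h post-dose. Single oral gavage of 100 or 200 mg kg−1 (10 or 20 mg mL−1; 10 mL kg−1) in 40% DMSO/60% 0.5% methyl cellulose. Cannula blood was drawn at 0.5, 1, 2, 4, 6, 8 and 24 h into K2EDTA, spun to plasma at 5 °C and stored at −70 °C for PK analysis.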

[6] = target: cloned hERG potassium channels (Homo sapiens, UniProt Q12809); test: hERG assay, automated patch clamp; format: cell-based
Chain of cloned hERG potassium channels (Q12809 whole entry): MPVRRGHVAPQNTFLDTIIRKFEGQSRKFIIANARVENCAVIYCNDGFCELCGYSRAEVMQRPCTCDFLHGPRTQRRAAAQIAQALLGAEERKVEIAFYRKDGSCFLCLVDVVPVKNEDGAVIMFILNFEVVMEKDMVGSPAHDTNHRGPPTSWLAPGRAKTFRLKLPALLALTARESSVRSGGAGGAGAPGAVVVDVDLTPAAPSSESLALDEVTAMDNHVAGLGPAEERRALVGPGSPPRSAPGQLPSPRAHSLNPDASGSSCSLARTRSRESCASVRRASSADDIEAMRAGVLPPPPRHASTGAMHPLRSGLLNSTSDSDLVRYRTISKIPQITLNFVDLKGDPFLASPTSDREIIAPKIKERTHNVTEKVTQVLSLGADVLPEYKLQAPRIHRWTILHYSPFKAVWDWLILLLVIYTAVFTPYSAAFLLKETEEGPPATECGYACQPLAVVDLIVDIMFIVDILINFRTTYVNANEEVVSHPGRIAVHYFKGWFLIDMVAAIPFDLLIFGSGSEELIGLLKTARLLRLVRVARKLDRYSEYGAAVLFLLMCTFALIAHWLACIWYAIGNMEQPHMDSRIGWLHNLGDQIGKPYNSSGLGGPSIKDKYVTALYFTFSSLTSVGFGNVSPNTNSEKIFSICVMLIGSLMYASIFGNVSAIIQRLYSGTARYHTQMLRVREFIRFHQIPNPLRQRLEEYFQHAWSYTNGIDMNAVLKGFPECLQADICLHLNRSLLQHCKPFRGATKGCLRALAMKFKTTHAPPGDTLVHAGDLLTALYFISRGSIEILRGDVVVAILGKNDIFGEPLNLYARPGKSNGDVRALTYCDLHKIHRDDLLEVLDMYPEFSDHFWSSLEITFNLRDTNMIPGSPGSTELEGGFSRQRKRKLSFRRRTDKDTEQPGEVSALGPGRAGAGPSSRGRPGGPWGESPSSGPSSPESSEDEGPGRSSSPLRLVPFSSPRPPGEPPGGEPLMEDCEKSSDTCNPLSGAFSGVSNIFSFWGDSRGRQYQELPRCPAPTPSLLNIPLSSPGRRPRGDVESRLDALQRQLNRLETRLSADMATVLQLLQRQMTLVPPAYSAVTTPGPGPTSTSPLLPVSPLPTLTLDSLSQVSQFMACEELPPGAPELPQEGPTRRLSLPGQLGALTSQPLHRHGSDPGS
Outline: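 Automated parallel patch clamp (QPatch II) was run at room temperature on HEK293 cells expressing KCNH2. Compound was applied at 0.1, 1, 10 and 100 μM (n ≥ 3), at least 6 min per concentration, from DMSO stocks diluted into HEPES-buffered saline. Cisapride 0.05 μM served as positive control. % current inhibition came from steady-state currents before and after each application.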

[7] = Single-dose pharmacokinetics in mice; format: in vivo, male CD1 mice
[8] = tested on: Salmonella typhimurium tester strains TA98, TA100, TA1535, TA1537 and Escherichia coli strain WP2 uvrA; test: Ames bacterial reverse mutation assay; conditions: 1.4 × 10^−7 to 2.3 mM
CYP2B6 = target: T2, CYP2B6 (Homo sapiens, UniProt P20813); test: Human liver microsome CYP inhibition assay, CYP2B6; format: biochemical; conditions: human liver microsomes
T2 sequence (P20813 1-491): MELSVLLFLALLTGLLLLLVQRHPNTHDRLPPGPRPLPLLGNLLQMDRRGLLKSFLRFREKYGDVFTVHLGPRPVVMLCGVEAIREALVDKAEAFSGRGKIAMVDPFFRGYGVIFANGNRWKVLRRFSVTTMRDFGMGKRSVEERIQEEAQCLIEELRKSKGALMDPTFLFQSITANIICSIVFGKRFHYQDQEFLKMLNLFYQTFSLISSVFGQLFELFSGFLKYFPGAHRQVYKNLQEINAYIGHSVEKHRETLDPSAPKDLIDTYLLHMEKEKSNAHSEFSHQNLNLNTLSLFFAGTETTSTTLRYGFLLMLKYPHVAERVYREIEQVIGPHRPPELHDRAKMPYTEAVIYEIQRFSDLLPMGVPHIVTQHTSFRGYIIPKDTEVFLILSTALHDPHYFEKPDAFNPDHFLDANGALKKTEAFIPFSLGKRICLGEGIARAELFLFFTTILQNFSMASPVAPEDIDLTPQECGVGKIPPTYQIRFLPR
Outline: as §2

[9] = Stability in human liver microsomes; format: in vitro ADME; conditions: 2 μM, after 2 h
Outline: as §3

HepG2 cells = test: HepG2 cytotoxicity assay; format: cell-based, human; conditions: 50 μM
Outline: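 HepG2 cells were kept in DMEM with 10% FBS and penicillin/streptomycin at 37 °C, 5% CO2, seeded ~5000 cells/well and allowed to attach overnight. Serial dilutions of compound in medium were added, with 0.1% DMSO vehicle and terfenadine as positive control. Viability was read by CellTiter-Glo ATP luminescence and normalized to vehicle as % viability per concentration.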

[10] = Bidirectional Caco-2 cell permeability assay; format: in vitro ADME; conditions: human
[11] = Stability in mouse plasma; format: in vitro ADME, mouse (strain CD1); conditions: 2 μM, after 4 h
CYP2C8 = target: T3, CYP2C8 (Homo sapiens, UniProt P10632); test: Human liver microsome CYP inhibition assay, CYP2C8; format: biochemical; conditions: human liver microsomes
T3 sequence (P10632 1-490): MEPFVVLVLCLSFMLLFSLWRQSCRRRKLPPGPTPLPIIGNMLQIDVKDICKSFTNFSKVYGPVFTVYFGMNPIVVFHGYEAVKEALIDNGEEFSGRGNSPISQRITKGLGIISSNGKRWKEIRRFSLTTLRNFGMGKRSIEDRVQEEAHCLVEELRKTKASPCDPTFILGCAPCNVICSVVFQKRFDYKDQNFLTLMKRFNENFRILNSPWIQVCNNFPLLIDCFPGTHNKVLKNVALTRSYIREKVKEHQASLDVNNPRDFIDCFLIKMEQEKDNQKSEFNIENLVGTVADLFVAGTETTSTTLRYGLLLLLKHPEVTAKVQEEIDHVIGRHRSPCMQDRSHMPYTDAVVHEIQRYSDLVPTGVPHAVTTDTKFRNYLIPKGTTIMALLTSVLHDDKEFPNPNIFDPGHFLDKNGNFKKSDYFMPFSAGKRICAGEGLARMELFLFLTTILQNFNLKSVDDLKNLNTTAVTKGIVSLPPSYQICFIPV
Outline: as §2

PCFT transporter = target: T4, PCFT transporter (Homo sapiens, UniProt Q96NT5); test: Folate uptake assay in Caco-2 cell monolayers; format: cell-based; conditions: Caco-2, pH 5.5, read-out: inhibition of folate uptake
T4 sequence (Q96NT5 1-459): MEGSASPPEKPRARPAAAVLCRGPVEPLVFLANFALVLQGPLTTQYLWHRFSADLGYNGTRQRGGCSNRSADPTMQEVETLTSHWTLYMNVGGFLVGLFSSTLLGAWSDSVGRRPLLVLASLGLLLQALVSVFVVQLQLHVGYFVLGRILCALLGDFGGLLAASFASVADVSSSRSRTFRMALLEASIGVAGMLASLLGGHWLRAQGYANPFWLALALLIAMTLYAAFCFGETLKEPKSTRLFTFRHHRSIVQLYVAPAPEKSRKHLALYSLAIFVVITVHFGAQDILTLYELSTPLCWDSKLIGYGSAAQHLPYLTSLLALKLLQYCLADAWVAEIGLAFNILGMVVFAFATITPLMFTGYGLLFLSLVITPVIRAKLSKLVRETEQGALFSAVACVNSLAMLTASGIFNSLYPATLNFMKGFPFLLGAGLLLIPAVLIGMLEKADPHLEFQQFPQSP
Outline: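 Caco-2 cells were grown in high-glucose DMEM with 10% FBS, penicillin/streptomycin and NEAA, seeded at 3 × 10^4 cells/well and differentiated 8–10 days. Monolayers were pre-incubated 30 min at 37 °C in HBSS/10 mM MES pH 5.5 with compound (50 μM), pemetrexed or DMSO, then exposed 6 min to 10 nM [3H]folic acid ± inhibitor. Uptake was counted by scintillation, normalized to BCA protein and expressed as % of vehicle. Run in duplicate.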

[12] = Stability in human plasma; format: in vitro ADME; conditions: 2 μM, after 4 h
[13] = Plasma protein binding, rapid equilibrium dialysis; format: in vitro ADME; conditions: human, pH 7.4
Outline: as §1

CYP3A4 = CYP3A4 (Homo sapiens, UniProt P08684); test: Human liver microsome CYP inhibition assay, CYP3A4; format: biochemical; conditions: human liver microsomes
Chain of CYP3A4 (P08684 whole entry): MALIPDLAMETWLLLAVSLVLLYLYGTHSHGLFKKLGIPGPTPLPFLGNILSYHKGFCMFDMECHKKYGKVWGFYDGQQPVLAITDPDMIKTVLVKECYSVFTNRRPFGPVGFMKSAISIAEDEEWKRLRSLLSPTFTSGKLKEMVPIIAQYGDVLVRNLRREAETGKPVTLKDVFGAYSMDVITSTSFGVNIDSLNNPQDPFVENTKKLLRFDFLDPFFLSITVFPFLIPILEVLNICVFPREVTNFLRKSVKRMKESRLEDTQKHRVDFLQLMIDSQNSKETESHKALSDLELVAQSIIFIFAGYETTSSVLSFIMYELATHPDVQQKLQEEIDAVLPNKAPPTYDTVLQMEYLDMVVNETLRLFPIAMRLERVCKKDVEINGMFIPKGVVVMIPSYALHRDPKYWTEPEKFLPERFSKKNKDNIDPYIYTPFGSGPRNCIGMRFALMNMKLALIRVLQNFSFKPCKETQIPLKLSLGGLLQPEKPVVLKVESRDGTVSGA
Outline: as §2

CYP2C19 = CYP2C19 (Homo sapiens, UniProt P33261); test: Human liver microsome CYP inhibition assay, CYP2C19; format: biochemical; conditions: human liver microsomes
Chain of CYP2C19 (P33261 whole entry): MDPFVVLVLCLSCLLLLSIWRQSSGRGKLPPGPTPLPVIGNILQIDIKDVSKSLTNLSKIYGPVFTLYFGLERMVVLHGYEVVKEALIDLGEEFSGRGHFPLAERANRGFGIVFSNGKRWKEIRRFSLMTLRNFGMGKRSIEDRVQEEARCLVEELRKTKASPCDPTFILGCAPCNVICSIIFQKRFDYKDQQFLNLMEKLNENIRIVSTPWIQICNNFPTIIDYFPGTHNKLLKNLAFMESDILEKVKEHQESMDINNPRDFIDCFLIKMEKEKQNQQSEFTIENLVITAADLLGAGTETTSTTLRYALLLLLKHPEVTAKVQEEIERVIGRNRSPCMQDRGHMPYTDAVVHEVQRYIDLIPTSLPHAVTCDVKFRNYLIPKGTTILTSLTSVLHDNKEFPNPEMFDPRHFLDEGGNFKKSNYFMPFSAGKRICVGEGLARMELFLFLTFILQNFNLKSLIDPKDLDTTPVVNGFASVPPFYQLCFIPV
Outline: as §2

[14] = monitored 14 days after single oral dose
[15] = continuous exposure, 50 and 100 μM
[16] = male, CD1, mouse, plasma, po, 100 mg/kg

With CC(=O)N1CCC(C(=O)N2CCN3C(=O)c4cc(-c5ccccc5)ccc4NC(=O)C3C2)CC1 (centres unmarked) [MPOL_B_1, 13-(1-acetylpiperidine-4-carbonyl)-5-phenyl-1,9,13-triazatricyclo[9.4.0.03,8]pentadeca-3(8),4,6-triene-2,10-dione] the fraction unbound at 6 h, 2 μM [1] was 0.294 ± 0.059, the gross necropsy ([2]; group 1, 100 mg kg^−1) was “enlarged stomach and caecum and blood in the abdominal cavity” and the gross necropsy ([2]; highest dose (200 mg kg^−1)) was “no organ pathologies or other abnormalities”. The body weight loss [2, 14] was “no significant body weight loss”, the signs of illness [2, 14] was “no signs of illness” and the inhibition at 5 min, 50 µM (CYP2D6) was 16.9%. For the same compound, the maximal lifespan (C. elegans strain N2; 50 μM) was 35 days, the maximal lifespan (C. elegans strain N2; 100 μM) was 35 days and the increase of lifespan (C. elegans strain N2; C. elegans) was “up to 30%”. The longer maximal lifespan (C. elegans strain N2; [15]) was roughly 30%, the longer mean lifespan (C. elegans strain N2; [15]) was roughly 30% and the “Stability in mouse microsomes” value [3] was 83% after 2 h. The gross necropsy ([4]; group 2, 50 mg kg^−1) was “had an enlarged stomach when gross necropsy was performed, and another from the same group had dark patches on the lungs”, the gross necropsy ([4]; highest dose (100 mg kg^−1)) was “no organ pathologies or other abnormalities; also recorded: No abnormalities” and the body weight loss [4, 14] was “no significant body weight loss”. For the same compound, the signs of illness [4, 14] was “no signs of illness”, the inhibition at 5 min, 50 µM (CYP2C9) was 11.4% and the inhibition at 5 min, 50 µM (CYP1A2) was 5.2%. For the same compound, the “systemic bioavailability in rats, times lower than in mice” value [5] was “approximately 10 times”, the IC50 [6] was 87 µM and the “concentration of the drug in fecal samples” value ([7]; collected 24 hours after oral administration) was 5 to 10 mg/g. The AUC(0-t) [7, 16] was 2380 ± 1180 ng·h/mL, the Cmax [7, 16] was 416 ± 67 ng/mL and the Tmax [7, 16] was 1.7 ± 0.6 h. The half-life [7, 16] was 5.7 ± 4.1 h, the “systemic bioavailability (dose proportionality of AUC)” value ([7]; mice, oral gavage 25, 50 and 100 mg kg^−1) was “became saturated at doses of 50 mg kg^−1 and above” and the Ames mutagenicity test [8] was “Not mutagenic”. For the same compound, the inhibition at 5 min, 50 µM (CYP2B6) was 0%, the “Stability in human microsomes” value [9] was greater than 90% after 2 h and the Hep2 cells cytotoxicity (HepG2 cells) was “Not significant”. For the same compound, the Papp A→B at 2 h, 10 μM [10] was 0.37 ×10⁻⁶ cm/s, the Papp B→A at 2 h, 10 μM [10] was 7.17 ×10⁻⁶ cm/s and the “Stability in mouse plasma” value [11] was greater than 90% after 4 h. For the same compound, the inhibition at 5 min, 50 µM (CYP2C8) was 4.9%, the inhibition at 50 µM (PCFT transporter) was 42% and the “Stability in human plasma” value [12] was greater than 90% after 4 h. For the same compound, the fraction unbound at 6 h, 2 μM [13] was 0.525 ± 0.08, the inhibition at 5 min, 50 µM (CYP3A4) was 22.5% and the inhibition at 5 min, 50 µM (CYP2C19) was 19.4%.
With Cc1ccc(NC(=O)N2Cc3[nH]cnc3C[C@H]2c2nc(-c3ccc4c(c3)OCO4)no2)cc1 [MPOL_D_1, (6S)-6-[3-(2H-1,3-benzodioxol-5-yl)-1,2,4-oxadiazol-5-yl]-N-(4-methylphenyl)3H,4H,5H,6H,7H-imidazo[4,5-c]pyridine-5-carboxamide] the effect on lifespan (C. elegans strain N2; dose range 1–100 μM, compared with MPOL_B_1) was “did not exhibit similar effects”.
Nc1nc2[nH]cc(CCc3ccc(C(=O)N[C@@H](CCC(=O)O)C(=O)O)cc3)c2c(=O)[nH]1 [pemetrexed, reference compound] gave an inhibition at 50 µM (PCFT transporter) of 62%.
